Assays:
MCF7 [1] = assay: Antiproliferative activity against human ER-negative MCF7 cells after 24 hrs by MTT assay; assay type: functional, cell-based
MDA-MB-231 [2] = assay: Antiproliferative activity against human ER-positive MDA-MB-231 cells after 24 hrs by MTT assay; assay type: functional, cell-based
[3] = Antiproliferative activity against human prostate, androgen receptor positive DU145 cells after 24 hrs by MTT assay; assay type: functional, cell-based, DU-145
Ishikawa = assay: Antiproliferative activity against human ER-positive Ishikawa cells after 24 hrs by MTT assay; assay type: functional, cell-based
HeLa = assay: Antiproliferative activity against human HeLa cells after 24 hrs by MTT assay; assay type: functional, cell-based
[4] = Cytotoxicity against human MCF10A cells after 72 hrs by MTT assay; assay type: ADME, cell-based; conditions: MCF-10A
MCF7 [5] = assay: Antiproliferative activity against human ER-negative MCF7 cells after 72 hrs by MTT assay; assay type: functional, cell-based; conditions: MCF7, 72 h
MDA-MB-231 [6] = assay: Antiproliferative activity against human ER-positive MDA-MB-231 cells after 72 hrs by MTT assay; assay type: functional, cell-based; conditions: MDA-MB-231, 72 h
[7] = Safety index, ratio of IC50 for human MCF10A cells to EC50 for human ER-positive MDA-MB-231 cells; conditions: MCF10A cells versus
in vitro = conditions: human, MCF10A cells versus
SW-620 = assay: Antiproliferative activity against human SW620 cells after 24 hrs by MTT assay; assay type: functional, cell-based; conditions: SW-620, 24 h
Method in brief: (§1)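 MTT viability: cells seeded at 1×10^4 per well in DMEM with 10% FBS, left to adhere overnight, then serum-starved 4 h. Compounds were given at a range of doses, with 0.1% DMSO vehicle as control. EC50 was taken from dose-response curves spanning 100nM-50µM. Data are mean ± SEM from at least three independent experiments.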

[8] = Antiproliferative activity against human DLD1 cells after 24 hrs by MTT assay; assay type: functional, cell-based; conditions: DLD-1, 24 h; method in brief: as §1
[9] = Antiproliferative activity against human HCT116 cells after 24 hrs by MTT assay; assay type: functional, cell-based; conditions: HCT-116, 24 h; method in brief: as §1
[10] = Antiproliferative activity against human COLO205 cells after 24 hrs by MTT assay; assay type: functional, cell-based; conditions: COLO 205, 24 h; method in brief: as §1
HEK293 = assay: Antiproliferative activity against HEK293 cells after 24 hrs by MTT assay; assay type: functional, cell-based; conditions: Homo sapiens, HEK293, 24 h; method in brief: as §1
[11] = Safety index, ratio of IC50 for human MCF10A cells to EC50 for human SW620 cells; assay type: toxicity, cell-based, SW-620; conditions: MCF10A cells versus SW620 cells, read-out: Ratio IC50/EC50
Method in brief: (§2)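 Safety index is the IC50 in the normal cells divided by the EC50 in the cancer cells. Both values come from MTT assays: cells in DMEM with 10% FBS, serum-starved 4 h, then exposed to compound across a 100nM-50µM dose range with 0.1% DMSO as vehicle control.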

[12] = Safety index, ratio of IC50 for human MCF10A cells to EC50 for human DLD1 cells; assay type: toxicity, cell-based, MCF-10A; conditions: MCF10A cells versus DLD1 cells, read-out: Ratio IC50/EC50; method in brief: as §2
[13] = Safety index, ratio of IC50 for human MCF10A cells to EC50 for human HCT116 cells; assay type: toxicity, cell-based, MCF-10A; conditions: MCF10A cells versus HCT116 cells, read-out: Ratio IC50/EC50; method in brief: as §2
[14] = Safety index, ratio of IC50 for human MCF10A cells to EC50 for human COLO205 cells; assay type: toxicity, cell-based, COLO 205; conditions: MCF10A cells versus COLO205 cells, read-out: Ratio IC50/EC50; method in brief: as §2

CSc1ccc(/C(=N\OCCCCN2CCCCC2)c2cccc3ccccc23)cc1
EC50 (MCF7 [1]; Homo sapiens, MCF7, 24 h): 8 µM | EC50 (MDA-MB-231 [2]; Homo sapiens, MDA-MB-231, 24 h): 18 µM | EC50 ([3]; Homo sapiens, DU-145, 24 h): 7.5 µM | EC50 (Ishikawa; Homo sapiens, Ishikawa, 24 h): 18 µM | EC50 (HeLa; Homo sapiens, HeLa, 24 h): 18 µM | IC50 [4]: 10 µM | EC50 (MCF7 [5]): 8 µM | EC50 (MDA-MB-231 [6]): 18 µM | selectivity ratio [7]: 0.5 | selectivity ratio (in vitro): 1.2

CSc1ccc(/C(=N\OCCN2CCCC2)c2cccc3ccccc23)cc1
EC50 (MCF7 [1]; Homo sapiens, MCF7, 24 h): 6.6 µM | EC50 (MDA-MB-231 [2]; Homo sapiens, MDA-MB-231, 24 h): 5.01 µM | EC50 ([3]; Homo sapiens, DU-145, 24 h): 9.5 µM | EC50 (Ishikawa; Homo sapiens, Ishikawa, 24 h): 6 µM | EC50 (HeLa; Homo sapiens, HeLa, 24 h): 6.6 µM | IC50 [4]: 5.5 µM | EC50 (MCF7 [5]): 5 µM | EC50 (MDA-MB-231 [6]): 3.8 µM | selectivity ratio [7]: 1.4 | selectivity ratio (in vitro): 1.1

CCN(CC)CCO/N=C(\c1ccc(OC)cc1)c1cccc2ccccc12
EC50 (MCF7 [1]; Homo sapiens, MCF7, 24 h): 20 µM | EC50 (MDA-MB-231 [2]; Homo sapiens, MDA-MB-231, 24 h): > 50 µM | EC50 ([3]; Homo sapiens, DU-145, 24 h): > 50 µM | EC50 (Ishikawa; Homo sapiens, Ishikawa, 24 h): > 50 µM | EC50 (HeLa; Homo sapiens, HeLa, 24 h): > 50 µM

O=c1[nH]cc(F)c(=O)[nH]1 [FLUOROURACIL]
EC50 (SW-620): > 50 µM | EC50 [8]: 16.3 µM | EC50 [9]: > 50 µM | EC50 [10]: 38.1 µM | IC50 (HEK293): 48.7 µM | selectivity ratio [11]: 0.97 | selectivity ratio [12]: 2.98 | selectivity ratio [13]: 0.97 | selectivity ratio [14]: 1.2

CCCCN(C)CCCO/N=C(\c1ccc(SC)cc1)c1cccc2ccccc12
EC50 (MCF7 [1]; Homo sapiens, MCF7, 24 h): > 50 µM | EC50 (MDA-MB-231 [2]; Homo sapiens, MDA-MB-231, 24 h): > 50 µM | EC50 ([3]; Homo sapiens, DU-145, 24 h): > 50 µM | EC50 (Ishikawa; Homo sapiens, Ishikawa, 24 h): > 50 µM | EC50 (HeLa; Homo sapiens, HeLa, 24 h): 8 µM

CCN(CCCCO/N=C(\c1ccc(SC)cc1)c1cccc2ccccc12)Cc1ccccc1
EC50 (MCF7 [1]; Homo sapiens, MCF7, 24 h): > 50 µM | EC50 (MDA-MB-231 [2]; Homo sapiens, MDA-MB-231, 24 h): > 50 µM | EC50 ([3]; Homo sapiens, DU-145, 24 h): > 50 µM | EC50 (Ishikawa; Homo sapiens, Ishikawa, 24 h): > 50 µM | EC50 (HeLa; Homo sapiens, HeLa, 24 h): 10 µM

CSc1ccc(/C(=N\OCCN(C)C)c2cccc3ccccc23)cc1
EC50 (MCF7 [1]; Homo sapiens, MCF7, 24 h): 14 µM | EC50 (MDA-MB-231 [2]; Homo sapiens, MDA-MB-231, 24 h): 12.8 µM | EC50 ([3]; Homo sapiens, DU-145, 24 h): 15 µM | EC50 (Ishikawa; Homo sapiens, Ishikawa, 24 h): 9 µM | EC50 (HeLa; Homo sapiens, HeLa, 24 h): 14 µM

COc1ccc(/C(=N\OCCN2CCCCCC2)c2cccc3ccccc23)cc1
EC50 (MCF7 [1]; Homo sapiens, MCF7, 24 h): 25 µM | EC50 (MDA-MB-231 [2]; Homo sapiens, MDA-MB-231, 24 h): 30 µM | EC50 ([3]; Homo sapiens, DU-145, 24 h): 35 µM | EC50 (Ishikawa; Homo sapiens, Ishikawa, 24 h): > 50 µM | EC50 (HeLa; Homo sapiens, HeLa, 24 h): 20.5 µM

CCCCC(CC)CNCCCO/N=C(\c1ccc(OC)cc1)c1cccc2ccccc12 (stereo not given)
EC50 (MCF7 [1]; Homo sapiens, MCF7, 24 h): > 50 µM | EC50 (MDA-MB-231 [2]; Homo sapiens, MDA-MB-231, 24 h): > 50 µM | EC50 ([3]; Homo sapiens, DU-145, 24 h): > 50 µM | EC50 (Ishikawa; Homo sapiens, Ishikawa, 24 h): > 50 µM | EC50 (HeLa; Homo sapiens, HeLa, 24 h): > 50 µM

CCN(CC)C(=O)CO/N=C(\c1ccc(SC)cc1)c1cccc2ccccc12
EC50 (MCF7 [1]; Homo sapiens, MCF7, 24 h): 28 µM | EC50 (MDA-MB-231 [2]; Homo sapiens, MDA-MB-231, 24 h): 30 µM | EC50 ([3]; Homo sapiens, DU-145, 24 h): > 50 µM | EC50 (Ishikawa; Homo sapiens, Ishikawa, 24 h): > 50 µM | EC50 (HeLa; Homo sapiens, HeLa, 24 h): 25 µM

CC/C(=C(\c1ccc(O)cc1)c1ccc(OCCN(C)C)cc1)c1ccccc1 [AFIMOXIFENE]
EC50 (MCF7 [1]; Homo sapiens, MCF7, 24 h): 8.8 µM | EC50 (MDA-MB-231 [2]; Homo sapiens, MDA-MB-231, 24 h): 8 µM | EC50 ([3]; Homo sapiens, DU-145, 24 h): 10 µM | EC50 (Ishikawa; Homo sapiens, Ishikawa, 24 h): 11.5 µM | EC50 (MDA-MB-231 [6]): 7.8 µM | selectivity ratio [7]: 1.28

CSc1ccc(/C(=N\OCCCN(C)C)c2cccc3ccccc23)cc1
EC50 (MCF7 [1]; Homo sapiens, MCF7, 24 h): 8 µM | EC50 (MDA-MB-231 [2]; Homo sapiens, MDA-MB-231, 24 h): 7.2 µM | EC50 ([3]; Homo sapiens, DU-145, 24 h): 9.5 µM | EC50 (Ishikawa; Homo sapiens, Ishikawa, 24 h): 7 µM | EC50 (HeLa; Homo sapiens, HeLa, 24 h): 8 µM | IC50 [4]: 30 µM | EC50 (MCF7 [5]): 1 µM | EC50 (MDA-MB-231 [6]): 5.6 µM | selectivity ratio [7]: 5.3 | selectivity ratio (in vitro): 30

CSc1ccc(/C(=N\OCCCN2CCCCC2)c2cccc3ccccc23)cc1
EC50 (MCF7 [1]; Homo sapiens, MCF7, 24 h): 5 µM | EC50 (MDA-MB-231 [2]; Homo sapiens, MDA-MB-231, 24 h): 20 µM | EC50 ([3]; Homo sapiens, DU-145, 24 h): 15 µM | EC50 (Ishikawa; Homo sapiens, Ishikawa, 24 h): 12 µM | EC50 (HeLa; Homo sapiens, HeLa, 24 h): 6.5 µM | IC50 [4]: 10 µM | EC50 (MCF7 [5]): 5 µM | EC50 (MDA-MB-231 [6]): 20 µM | selectivity ratio [7]: 0.5 | selectivity ratio (in vitro): 2

CSc1ccc(/C(=N\OC(C)CN(C)C)c2cccc3ccccc23)cc1 (stereo not given)
EC50 (MCF7 [1]; Homo sapiens, MCF7, 24 h): > 50 µM | EC50 (MDA-MB-231 [2]; Homo sapiens, MDA-MB-231, 24 h): > 50 µM | EC50 ([3]; Homo sapiens, DU-145, 24 h): > 50 µM | EC50 (Ishikawa; Homo sapiens, Ishikawa, 24 h): > 50 µM | EC50 (HeLa; Homo sapiens, HeLa, 24 h): > 50 µM

CSc1ccc(/C(=N\OCCCCNCCc2ccccc2)c2cccc3ccccc23)cc1
EC50 (MCF7 [1]; Homo sapiens, MCF7, 24 h): 18 µM | EC50 (MDA-MB-231 [2]; Homo sapiens, MDA-MB-231, 24 h): 20 µM | EC50 ([3]; Homo sapiens, DU-145, 24 h): > 50 µM | EC50 (Ishikawa; Homo sapiens, Ishikawa, 24 h): > 50 µM | EC50 (HeLa; Homo sapiens, HeLa, 24 h): > 50 µM

COc1ccc(/C(=N\OC(C)CN(C)C)c2cccc3ccccc23)cc1 (stereo not given)
EC50 (MCF7 [1]; Homo sapiens, MCF7, 24 h): > 50 µM | EC50 (MDA-MB-231 [2]; Homo sapiens, MDA-MB-231, 24 h): > 50 µM | EC50 ([3]; Homo sapiens, DU-145, 24 h): > 50 µM | EC50 (Ishikawa; Homo sapiens, Ishikawa, 24 h): > 50 µM | EC50 (HeLa; Homo sapiens, HeLa, 24 h): > 50 µM

COc1ccc(/C(=N\OCCN(C(C)C)C(C)C)c2cccc3ccccc23)cc1
EC50 (MCF7 [1]; Homo sapiens, MCF7, 24 h): 23 µM | EC50 (MDA-MB-231 [2]; Homo sapiens, MDA-MB-231, 24 h): > 50 µM | EC50 ([3]; Homo sapiens, DU-145, 24 h): > 50 µM | EC50 (Ishikawa; Homo sapiens, Ishikawa, 24 h): > 50 µM | EC50 (HeLa; Homo sapiens, HeLa, 24 h): > 50 µM

COc1ccc(/C(=N\OCCN2CCOCC2)c2cccc3ccccc23)cc1
EC50 (MCF7 [1]; Homo sapiens, MCF7, 24 h): 20 µM | EC50 (MDA-MB-231 [2]; Homo sapiens, MDA-MB-231, 24 h): 25 µM | EC50 ([3]; Homo sapiens, DU-145, 24 h): > 50 µM | EC50 (Ishikawa; Homo sapiens, Ishikawa, 24 h): > 50 µM | EC50 (HeLa; Homo sapiens, HeLa, 24 h): > 50 µM

CSc1ccc(/C(=N\O)c2cccc3ccccc23)cc1
EC50 (MCF7 [1]; Homo sapiens, MCF7, 24 h): 18 µM | EC50 (MDA-MB-231 [2]; Homo sapiens, MDA-MB-231, 24 h): 20 µM | EC50 ([3]; Homo sapiens, DU-145, 24 h): > 50 µM | EC50 (Ishikawa; Homo sapiens, Ishikawa, 24 h): > 50 µM | EC50 (HeLa; Homo sapiens, HeLa, 24 h): 18 µM

CCN(CC)CCO/N=C(\c1ccc(SC)cc1)c1cccc2ccccc12
EC50 (MCF7 [1]; mcf7): > 50 µM | EC50 (MDA-MB-231 [2]; mda-mb-231): > 50 µM | EC50 ([3]; du-145): > 50 µM | EC50 (Ishikawa; ishikawa): > 50 µM | EC50 (HeLa; hela): > 50 µM
